Results of several laboratories.
Compare with care: the assays were run in different laboratories.
Target: Serine/threonine-protein kinase DCLK3 (DCLK3, Homo sapiens, UniProt Q9C098)
Sequence (Q9C098 1-648, as in one of the studies): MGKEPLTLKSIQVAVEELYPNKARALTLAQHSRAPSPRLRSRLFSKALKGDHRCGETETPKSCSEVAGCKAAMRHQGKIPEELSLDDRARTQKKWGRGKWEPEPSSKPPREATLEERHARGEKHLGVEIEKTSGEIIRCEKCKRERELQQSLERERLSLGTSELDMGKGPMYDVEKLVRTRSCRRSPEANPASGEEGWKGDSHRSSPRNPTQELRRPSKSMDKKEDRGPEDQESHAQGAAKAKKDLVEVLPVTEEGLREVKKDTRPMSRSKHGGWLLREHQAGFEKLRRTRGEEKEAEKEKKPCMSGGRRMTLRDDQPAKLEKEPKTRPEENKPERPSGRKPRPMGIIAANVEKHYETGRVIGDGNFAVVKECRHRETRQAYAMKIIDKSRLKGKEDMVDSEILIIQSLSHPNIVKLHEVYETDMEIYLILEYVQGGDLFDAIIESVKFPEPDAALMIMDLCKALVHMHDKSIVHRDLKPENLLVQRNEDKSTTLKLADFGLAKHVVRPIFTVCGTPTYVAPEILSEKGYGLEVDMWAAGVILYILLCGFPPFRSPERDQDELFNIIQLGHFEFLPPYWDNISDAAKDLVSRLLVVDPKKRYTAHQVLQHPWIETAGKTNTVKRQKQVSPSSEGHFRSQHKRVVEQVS

| Structure (SMILES) | assay | conditions | measurement | value |
| --- | --- | --- | --- | --- |
| Cc1ccc(C(=O)Nc2ccc(CN3CCN(C)CC3)c(C(F)(F)F)c2)cc1C#Cc1cnc2cccnn12 | enzyme activity, inhibitor | 23.5 nM | remaining activity | 100% |
| Cc1ccc(NC(=O)c2ccc(C)c(C(F)(F)F)c2)cc1C#Cc1nn(C2CCC(O)CC2)c2ncnc(N)c12 (stereo not drawn) | cell-free assay | 10 µM | remaining signal | 101% |
| COc1cc(Cl)c(C(=O)N[C@@H](CN[C@H]2CC[C@@H](N)CC2)Cc2ccc(C#N)cc2)cc1-c1ccc(CN[C@H](C)c2ccc(C)cc2)o1 | enzyme activity, inhibitor | 1 µM | remaining activity | 89% |
| COc1ccc2c(O[C@@H]3C[C@H]4C(=O)N[C@]5(C(=O)O)CC5/C=C\CCCCC[C@H](NC(=O)OC5CCCC5)C(=O)N4C3)cc(-c3csc(NC(=O)C(C)C)n3)nc2c1C (stereo partly drawn) | cell-free assay, competition with immobilised ligand | 1 µM | remaining binding | 96% |
| Cc1cc(NC(=O)c2cccc3cc(-c4cccc5[nH]nc(N)c45)ccc23)ccc1F | enzyme activity, inhibitor | 0.1 µM | activity vs control | 110% |
| COc1cc(-c2cn(C3CCc4ccccc4N(CC(F)(F)F)C3=O)nn2)ccc1-n1ccc(C)n1 (stereo not drawn) | cell-free assay, competition with immobilised ligand | 1 µM | remaining binding | 100% |
| Nc1ncnc2occ(-c3ccc(NC(=O)Nc4cc(C(F)(F)F)ccc4F)cc3)c12 | cell-free assay, inhibitor | 20 µM | remaining signal | 24% |
| CN1CC(Oc2cnc(C#N)cc2-c2ccn3nc(NC(=O)C4CC4)cc3c2)C1 | enzyme activity, inhibitor | 1 µM | inhibition | -4% |
| Cc1cnc(NC2CCOCC2)nc1-n1cnc(C(=O)NC(CN)c2cc(F)cc(Cl)c2)c1 (stereo not drawn) | enzyme activity, inhibitor, radiometric | 1 µM | remaining activity | 56% |
